hERG rescue: hERG rescue from dofetilide block, primary screen, cell-based, CHO-hERG, FluxOR thallium flux, dofetilide IC70 | 0.51% of 310,000 active | dofetilide IC70 present | activation (rescue from dofetilide block), less the hit threshold, % at 10 µM | AID 1511, 2009;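 active = activation above the mean of controls blocked by dofetilide plus 5 SD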;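 also: thallium influx through hERG after potassium depolarization seen as dye fluorescence rise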
KCNK3 block: human KCNK3 channel inhibitors, primary screen, CHO cells, FluxOR thallium flux, B-score | Potassium channel subfamily K member 3 (Homo sapiens), O14649 | FluxOR fluorescence; hits give low values | B-score at 10 µM | 0.84% of 340,000 active;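 active = B-score under library mean minus 4 SD, starting fluorescence ratio at most library mean plus 5 SD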;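 also: more negative B-score means stronger inhibition of thallium flux through KCNK3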
Target sequence (O14649 whole entry, looked up): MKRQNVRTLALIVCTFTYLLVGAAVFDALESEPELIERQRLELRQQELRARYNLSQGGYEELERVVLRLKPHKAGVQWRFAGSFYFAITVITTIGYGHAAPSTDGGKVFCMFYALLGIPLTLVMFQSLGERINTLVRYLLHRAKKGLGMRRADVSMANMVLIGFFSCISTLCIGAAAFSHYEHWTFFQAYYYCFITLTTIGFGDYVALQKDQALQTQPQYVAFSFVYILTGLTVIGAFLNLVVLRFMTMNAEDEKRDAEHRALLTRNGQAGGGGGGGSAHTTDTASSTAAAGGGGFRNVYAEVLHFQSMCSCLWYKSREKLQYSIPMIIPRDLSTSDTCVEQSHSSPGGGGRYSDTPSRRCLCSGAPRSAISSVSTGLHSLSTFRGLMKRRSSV
KCNQ1 inh: inhibitors of human KCNQ1 channel, primary screen, cell-based, thallium flux, high-throughput | CHO-K1 KCNQ1, FluxOR thallium flux fluorescence; hits give high values | B-score at 10 µM | 1.3% of 310,000 active;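 active = compounds whose thallium flux B-score, printed positive for inhibition, exceeds three library SD while starting fluorescence stays within three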;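 also: channel opened by potassium depolarization with thallium stimulus after 20 min compound exposure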
KCNK9 block: KCNK9 potassium channel inhibitors, primary screen, HEK293 cells, thallium flux; Potassium channel subfamily K member 9 (Homo sapiens), Q9NPC2; FluxOR thallium flux fluorescence; hits give low values; B-score at 10 µM; 1.2% of 310,000 active;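 active = ratio B-score over 3 SD below the library mean, with starting fluorescence within 5 SD of its mean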;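 also: negative B-score means less thallium flux so channel inhibition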
Target sequence (Q9NPC2 whole entry, looked up): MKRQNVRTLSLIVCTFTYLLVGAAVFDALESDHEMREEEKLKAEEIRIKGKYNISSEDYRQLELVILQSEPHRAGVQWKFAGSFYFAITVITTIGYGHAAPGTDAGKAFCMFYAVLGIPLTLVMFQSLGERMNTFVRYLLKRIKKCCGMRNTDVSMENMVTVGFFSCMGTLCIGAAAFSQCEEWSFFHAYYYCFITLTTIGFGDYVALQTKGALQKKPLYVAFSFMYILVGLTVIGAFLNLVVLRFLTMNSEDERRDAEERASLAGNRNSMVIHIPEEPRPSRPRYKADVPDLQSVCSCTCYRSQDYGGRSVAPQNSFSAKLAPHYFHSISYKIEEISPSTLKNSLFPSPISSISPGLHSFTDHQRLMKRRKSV
KCNQ1 pot: potentiators or activators of KCNQ1 channel, primary screen, cell-based, thallium flux, high-throughput. Potassium voltage-gated channel subfamily KQT member 1 (Homo sapiens), P51787. CHO-K1 KCNQ1, thallium flux FluxOR fluorescence; hits give high values. B-score at 10 µM. 0.35% of 310,000 active;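 active = fluorescence ratio B-score, a plate-corrected score, at least three library SD, with initial intensity B-score within 5 SD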
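Test system: CHO-K1 cells stably expressing KCNQ1 / Medium: assay buffer / Also added: depolarizing K+/Tl+ stimulus, K2SO4 and Tl2SO4 each 12.5 mM in 5x stock / Incubation: 90 min dye loading and 20 min compound exposure, both at room temperature / Signal: thallium influx via FluxOR fluorescence, kinetic imaging / Evaluation: B score of baseline-normalized fluorescence ratio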
KCNK9 block conf: KCNK9 potassium channel inhibitors, confirmation, HEK293 cells, thallium flux, duplicate; shares compounds with KCNK9 block; FluxOR thallium flux fluorescence; inhibition, % at 10 µM; 43% of 4,900 active;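 active = thallium signal inhibited by more than 5 SD of the compound-free buffer control wells, on both duplicate plates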
Kir21 sel: mouse Kir2.1 channel inhibition, confirmation, selectivity assay for KCNK9 modulator project, cell-based, HEK293, thallium flux; shares compounds with KCNK9 block; inhibition, % at 10 µM; 4% of 4,900 active; Kir2.1 cells, FluxOR thallium flux fluorescence; AID 492993, 2010;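 active = thallium signal drop more than 5 SD beyond the mean of the no-compound control wells, seen in both duplicate plates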;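 also: signal is fluorescence rise after thallium addition divided by baseline fluorescence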
KCNK9 uninduced: thallium flux in non-induced HEK293 cells, confirmation, counter-screen for KCNK9 inhibitor project, cell-based, second counter screen, non-induced KCNK9-HEK293. shares compounds with KCNK9 block. inhibition, % at 10 µM. FluxOR thallium flux. 40% of 4,900 active;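 active = thallium signal drop beyond 5 SD of the untreated control mean, on both duplicate plates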
Numbers stand for hits; 0 = inactive; - = not tested or not shown. A selection: hits, their analogues and other compounds. The true share with any hit is near 3.1%.

SMILES | hERG rescue | KCNK3 block | KCNQ1 inh | KCNK9 block | KCNQ1 pot | KCNK9 block conf | Kir21 sel | KCNK9 uninduced
O=C(/C=C/c1ccc([N+](=O)[O-])cc1)c1ccco1 | 0 | 0 | 0 | 0 | 0 | - | - | -
COc1ccccc1NC1=C(Cl)C(=O)N(C2CCCCC2)C1=O | 0 | 0 | 0 | -8.53 | 0 | 58.5% | 0 | 29.0%
CC(C)/C=C/CN1CCCC(N2CCN(c3cccc(Cl)c3)CC2)C1 (stereo not drawn) | 0 | 0 | 0 | 0 | 0 | 0 | 0 | 0
N#Cc1c(NC(=O)CSc2n[nH]c(N)n2)oc(-c2ccccc2)c1-c1ccccc1 | 0 | 0 | 0 | 0 | 0 | - | - | -
C=CCNC(=O)COc1ccc(N(C)S(=O)(=O)c2ccc(NC(C)=O)cc2)cc1 | 0 | 0 | 0 | 0 | 0 | - | - | -
COc1ccc(/C=N\NC(=O)c2ccccc2OC)cc1COc1ccccc1C | 0 | 0 | 0 | 0 | 0 | - | - | -
C#CCOc1ccccc1/C=N/NC(=O)c1ccccc1OCc1ccccc1 | 0 | 0 | 0 | -9.6 | 0 | 30% | 0 | 41%
NC(=O)c1ccccc1N/C=C/C(=O)c1ccccc1 | 0 | 0 | 0 | 0 | 0 | - | - | -
COc1ccc(CN2CCC(CO)(Cc3ccccc3C(F)(F)F)CC2)c(F)c1 | 0 | 0 | 0 | 0 | 0 | 0 | 0 | 0
O=S(=O)(NCC(c1ccco1)N1CCN(c2ccccc2F)CC1)c1ccc(F)cc1 (stereo not drawn) | 0 | 0 | 0 | -13 | 0 | 46% | 0 | 34%
O=C(NCCc1ccccc1)c1ccccc1Cl | 0 | 0 | 0 | 0 | 0 | - | - | -
Cc1cccc(N2CCN(Cc3nc(-c4cccc(Cl)c4)oc3C)CC2)n1 | 0 | 0 | 0 | 0 | 0 | 0 | 0 | 0
O=C(CN1CCC(Cc2ccccc2)CC1)NC(=O)NC1CCCCC1 | 0 | 0 | 0 | 0 | 0 | 0 | 0 | 0
CCOc1ccc(C2=C(C=C(C#N)C#N)C(c3ccccc3)c3ccccc3O2)cc1 (stereo not drawn) | 0 | 0 | 0 | -11 | 0 | 50% | 0 | 24%
O=C(Nc1ccc2c(c1)N(S(=O)(=O)c1cccs1)CCC2)c1c(F)cccc1Cl | 0 | 0 | 0 | -11 | 0 | 0 | 0 | 36%
O=C1NC(c2ccccc2)=NC1(NS(=O)(=O)c1ccccc1)C(F)(F)F (stereo not drawn) | 0 | 0 | 0 | 0 | 0 | - | - | -
COc1ccc(C(=O)COC(=O)C2COc3ccccc3O2)cc1F (stereo not drawn) | - | 0 | - | - | - | - | - | -
O=C(OCc1ccccc1)N1CCC2CC1c1cc(-c3ccc4c(c3)OCO4)ccc12 (stereo not drawn) | - | 0 | - | - | - | - | - | -
CSc1nnc(N2C(=O)C(O)=C(C(=O)c3ccc(C)o3)C2c2ccc(C)cc2)s1 (stereo not drawn) | 0 | 0 | 0 | 0 | 0 | - | - | -
COc1cccc(NC(=O)c2ccccc2F)c1 | - | 0 | - | - | - | - | - | -
CC(C)CC(c1nnnn1C(C)C)N1CCN(C(=O)c2ccco2)CC1 (stereo not drawn) | 0 | 0 | 0 | 0 | 0 | - | - | -
O=C(OCCN1CCOCC1)c1ccc2c(c1)OCCO2 | 0 | 0 | 0 | 0 | 0 | - | - | -
Cc1ccc(C)c(N=C2CCCN2Cc2ccccc2)c1C#N | 0 | 0 | 0 | -8.9 | 0 | 0 | 0 | 36%
Cc1ccc(Nc2c(O)nc[nH]c2=O)cc1 | - | 0 | - | - | - | - | - | -
O=C(NCCCN1CCOCC1)c1ccc(/C=C2\Oc3ccccc3N(Cc3ccccc3F)C2=O)cc1 | 0 | 0 | 0 | 0 | 0 | - | - | -
SMILES | hERG rescue | KCNK3 block | KCNQ1 inh | KCNK9 block | KCNQ1 pot | KCNK9 block conf | Kir21 sel | KCNK9 uninduced
N#Cc1ccc(-c2ccc3c(c2)OCO3)nc1SCC(=O)OCc1ccccc1 | 0 | 0 | 0 | -10.2 | 0 | 0 | 0 | 27.0%
O=C(Nc1ccc(F)cc1F)C1CCN(C(=O)c2ccc(Br)cc2)CC1 | 0 | 0 | 0 | 0 | 0 | - | - | -
Brc1ccc(CSc2nnc(-c3ccccn3)n2Cc2ccco2)cc1 | 0 | 0 | 0 | -16 | 0 | 44% | 0 | 41%
CC(C)(C)S(=O)(=O)N1Cc2ccc(CO)cc2[C@@H]1CCO | - | 0 | - | - | - | - | - | -
Cc1cn(C2OC(COC(=O)c3ccccc3)C(O)C2O)c(=O)[nH]c1=O (stereo not drawn) | 0 | 0 | 0 | 0 | 0 | - | - | -
Cc1ccc(Cl)cc1N1CCN(S(=O)(=O)c2cccc(S(=O)(=O)N3CCCC3)c2)CC1 | 0 | -11 | 0 | -10 | 0 | 49% | 0 | 32%
O=C(N/N=C/c1ccncc1)c1ccccc1OCc1ccc(Br)cc1 | 0 | 0 | 0 | -8.9 | 0 | 0 | 0 | 0
COc1cc2oc(=O)cc(-c3ccc(-c4ccc(N(C)C)cc4)cc3)c2c(OC)c1OC | - | 0 | - | - | - | - | - | -
Cc1ccccc1N1CCN(C2CCCN(C(=O)c3cnsn3)C2)CC1 (stereo not drawn) | 0 | 0 | 0 | 0 | 0 | 0 | 0 | 0
COc1cc(CN2CCCC(C(=O)c3ccccc3SC)C2)cc(OC)c1 (stereo not drawn) | 0 | 0 | 0 | 0 | 0 | 0 | 0 | 0
CC(C)CN(C(=O)COC(=O)c1cc2ccccc2cc1O)c1c(N)n(Cc2ccccc2)c(=O)[nH]c1=O | - | 0 | - | - | - | - | - | -
COc1cc(NCCCNC(C)C)c2nccc(C)c2c1 | - | 0 | - | - | - | - | - | -
CN(c1ccccc1)S(=O)(=O)c1cc(C(=O)Nc2ccccc2N2CCOCC2)ccc1Cl | - | 0 | - | - | - | - | - | -
C[C@@H](C(=O)NCc1ccccc1)[C@H]1C[C@]1(C)[C@H](NC(=O)OCc1ccccc1)c1ccccc1 | 0 | 0 | 0 | -9.2 | 0 | 49% | 0 | 0
CCOc1ccc(CN2CCN(Cc3cc4ccccc4[nH]3)CC2CCO)cc1 (stereo not drawn) | 0 | 0 | 0 | 0 | 0 | - | - | -
Cn1cc(CN2CCC(C(=O)N3CCCCC3)CC2)c(-c2ccccc2F)n1 | 0 | 0 | 0 | 0 | 0 | - | - | -
O=c1c2ccccc2c(-c2ccccc2)nn1Cc1c(Cl)cccc1Cl | 0 | 0 | 0 | -10 | 0 | 33% | 0 | 36%
Cc1ccccc1Nc1scc(-c2ccc(Cl)cc2)[n+]1-c1ccccc1C | 0 | 0 | 0 | -8.4 | 0 | 62% | 0 | 0
Cc1ccc(C(C)NC(=O)/C(C#N)=C\c2c(C)[nH]c3ccccc23)cc1 (stereo not drawn) | 0 | 0 | 0 | 0 | 0 | 0 | 0 | 0
Cc1ccc(N(C)S(=O)(=O)c2c[nH]c3ccc([N+](=O)[O-])cc23)cc1 | 0 | 0 | 0 | 0 | 0 | - | - | -
